Screening data (PubChem BioAssay)
CSC inhib – cancer stem cell viability inhibitors, primary screen, luminescence. cancer stem cell-like cells viability. inhibition, % at 7.5 µM. actives 1.1% (n = 300,000). AID 2717, 2010; in the data active = inhibition above about 75%; inconclusive = no clear call, values can overlap the other calls; tested in HMLE shEcad cells
SKKanGAS inh – S. pyogenes SKKanGAS growth inhibitors in kanamycin, primary screen, streptokinase expression inhibitor project, SKKanGAS strain, BacTiter-Glo luminescence; 6 h; inhibition, % at 7.5 µM; actives 1.3% (n = 300,000); AID 1662, 2009;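 active = mean replicate score, as percent of positive control median, at least 50; inconclusive = mean below 50 but one replicate at or above 50; inactive = mean and every replicate below 50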;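 note: strain carries kanamycin resistance gene driven by streptokinase promoter and grows in 40 µg/ml kanamycin; loss of luminescence reflects streptokinase promoter inhibition or plain growth inhibition; 0% = median of DMSO wells and 100% = positive control at its reference dose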
T cruzi inh – inhibitors of intracellular T. cruzi growth, primary screen, luminescence, NIH3T3 host cells | T. cruzi beta-gal in NIH3T3, 90 h | inhibition, % (no concentration beside the values) | actives 1.4% (n = 300,000);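 active = mean inhibition across valid replicates above about 55%, limit read from the data; inconclusive = mean below that limit but half or more replicates reach it; inactive = mean below it, under half of replicates reach it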;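 note: signal also drops with host cell toxicity which is not excluded here; 0% = plate median of DMSO wells and 100% = zero luminescence signal; higher percent means less beta-gal luminescence so fewer parasites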
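Assay system: NIH/3T3 host cells with β-galactosidase reporter T. cruzi; input: 5,000 host fibroblasts per well; compound: single 50 nL compound addition per well in DMSO; timing: ≥90 h infection period, 3 h prior cell attachment; measured by: GalScreen β-gal luminescence, detergent lysis, 60 min; evaluation: percent inhibition of parasite-derived β-gal signal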
Beta apoptosis – inhibitors of cytokine-induced beta cell apoptosis, primary screen, luminescence; INS-1E cytokine-induced death, ATP luminescence, 48 h; percent of positive-control rescue, neutral wells zero; protection from apoptosis, % (test concentration not listed); actives 0.8% (n = 300,000); AID 435005, 2010;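 active = Every replicate reaches about 75%, or at least half do and their mean reaches it too, limit read from the data; inconclusive = At least half of replicates reach the limit but their mean does not; inactive = Under half of replicates reach the limit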;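 note: 0% = cytokine-treated negative control wells and 100% = positive control rescue; higher means more ATP so stronger rescue from cytokine killing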
Mdm2-MdmX inh – inhibitors of human Mdm2-MdmX association, primary screen, cell-based, luminescence, split luciferase, SaOS-2, uHTS; Protein Mdm4 (Homo sapiens) + E3 ubiquitin-protein ligase Mdm2 (Homo sapiens), …; SaOS-2 split-luciferase Mdm2/MdmX complementation; inhibition, % at 8 µM; actives 3% (n = 330,000);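 active = inhibition of at least 50% at 8 µM in the primary screen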
Calb FLC – C. albicans growth inhibition with fluconazole, primary screen, CaCi-2 strain, Alamar Blue fluorescence; AID 1979, 2009; C. albicans CaCi-2 (fluconazole-resistant clinical isolate) + fluconazole, 48 h; actives 0.57% (n = 300,000); growth inhibition, % (no concentration beside the values);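 active = growth inhibition above about 58% in most replicates, limit read from the data, passing the limit was not always enough; inconclusive = exactly half the replicates above a set limit; inactive = most replicates below a set limit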;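 note: all wells also contain fluconazole at 8 µg/ml as a sub-toxic cotreatment; 0% = median of DMSO wells and 100% = median of geldanamycin control wells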
* = called active by the depositor; ? = inconclusive; nt = no result shown. Rows were chosen to be rich in hits. Some 5.7% of all compounds tested hit in one or more screens of this group.

SMILES	CSC inhib	SKKanGAS inh	T cruzi inh	Beta apoptosis	Mdm2-MdmX inh	Calb FLC
O=c1cc(O)c2sc3nc(-c4ccccc4)cc(C(F)(F)F)c3c2[nH]1	-11	28	10	6	-18	26
C=CCOc1ccc(/C=C/C(=O)N2CCCN(S(=O)(=O)c3c(C)noc3C)CC2)cc1	nt	nt	nt	nt	3	nt
COC(=O)c1ccc(N2CCN(c3ccccc3)CC2)nc1	6	-4	-3	5	-34	-7
O=C(Nc1ccc(S(=O)(=O)NC2=NCCCCC2)cc1)c1ccc([N+](=O)[O-])s1	55	23	65*	54	28	7
O=C(NNC(=O)c1ccccc1O)c1ccc(Cl)c(S(=O)(=O)N2CCc3ccccc32)c1	10	44	6	83*	49	10
Cc1ccc(NC2=C(Cl)C(=O)c3ccccc3C2=O)cc1	112*	9	-29	3	nt	19
Cc1c(-c2cccc(NC(=O)c3cccs3)c2)nc2ncccn12	27	7	11	6	-18	-6
CC1Cc2ccccc2N1C(=O)COC(=O)c1ccc([N+](=O)[O-])o1 (stereo unspecified)	19	nt	nt	-3	18	nt
C#CCOCCOCCOCCNc1nc(N2CCN(C(=O)CCCCCCCCCCNC(=O)[C@H](CCCCN)n3cc(C[C@@H](C)CC)nn3)CC2)nc(N2CCN(C(=O)CCCCCCCCCCNC(=O)[C@H](CCCN=C(N)N)n3cc(C[C@@H](C)CC)nn3)CC2)n1	102*	nt	nt	99*	36	nt
Cc1ccc(C)c(-c2csc(NC(=O)c3cnccn3)n2)c1	14	37	93*	3	26	25
O=C(Nc1ccc(S(=O)(=O)Nc2ncccn2)cc1)C(F)(F)F	-16	0	-14	-1	-2	9
Cc1sc2ncnc(N3CCC(C(=O)Nc4nnc(SCc5ccccc5F)s4)CC3)c2c1C	8	?	9	-1	21	7
O=C(c1ccccc1)c1cc([N+](=O)[O-])ccc1N1CCCC1	32	14	-7	-13	23	24
COc1ccc(/C=C/c2ccc3cccc(O)c3n2)cc1Br	31	93*	44	22	4	1
Cc1ccc(S(=O)(=O)N(C(=N)N)c2nc(N(C)C)nc(N(C)C)n2)cc1	-18	2	55*	-4	12	-6
CCN1CCN(C(=O)CCc2nnc(CCc3ccc(OC)cc3)o2)[C@@H](C)C1=O	-14	3	5	4	11	24
CC(CN)(NS(=O)(=O)c1ccccc1)c1ccccc1 (stereo unspecified)	-2	13	-6	-6	19	19
COc1ccc(C)cc1NC(=O)NC1CCCc2ccccc21 (stereo unspecified)	2	51*	11	7	36	3
Cc1noc(/C=C/c2ccccn2)c1[N+](=O)[O-]	19	-2	41	2	6	85*
CS(=O)(=O)N1CCN(c2ccccc2NC(=O)Nc2cccc(Cl)c2)CC1	-9	11	-7	-2	21	-2
O=C(NCC(c1cccs1)N1CCOCC1)c1cccc([N+](=O)[O-])c1 (stereo unspecified)	-2	0	-23	0	22	-4
CN1CCN(c2nc(Nc3cccc(C(F)(F)F)c3)nc(N3CCOCC3)n2)CC1	23	-1	58*	9	30	41
O=C(Nc1cccc(-c2csc(-c3ccccc3)n2)c1)c1cccs1	192*	0	38	2	-10	19
C=CCNC(=O)NC(=O)c1csc([N+](=O)[O-])c1	-6	-4	27	0	-7	4
c1ccc(N2CCN(CC3CCCCC3)CC2)cc1	97*	7	-6	139*	13	-4
CCCCCc1ccc(-c2ccc(/C=C/C(=O)O)cc2)nc1	9	12	0	-3	2	81*
O=C(c1ccc([N+](=O)[O-])s1)N1CCN(c2cccc(Cl)c2)CC1	37	7	47	92*	-10	12
COc1ncc(C2=CC(=O)CC(C)(C)C2)cn1	-5	nt	nt	1	11	nt
Cn1c(C(=O)OC(C(=O)NC2CCCC2)c2cccnc2)cc2sccc21 (stereo unspecified)	nt	-3	65*	nt	8	12
COc1ccc(-c2csc3nc(C)nc(N4CCN(C(C)=O)CC4)c23)cc1OC	4	1	1	0	-6	6
